ChEMBL document CHEMBL1124369, “Pyrido[3,4-e]-1,2,4-triazines and related heterocycles as potential antifungal agents” (1989)
Converted amounts (≈) assume the structure as drawn.

Experiments:
[1] = system: Trichophyton benhamiae; experiment: Antifungal activity against Trichophyton mentagrophytes; type: functional, trychophyton mentagrophytes
How it was run: (§1)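 Agar dilution MIC. Twofold serial drug dilutions in yeast nitrogen base medium with 1% dextrose, 0.15% asparagine and 1.5% agar. Agar surfaces inoculated using a Steers multiple inocula replicator, then incubated at 35 °C for 24-48 h. MIC was recorded as the lowest concentration inhibiting visible growth. Amphotericin B, miconazole and nystatin served as controls.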

[2] = system: Candida albicans; experiment: Antifungal activity against Candida albicans; type: functional; how it was run: as §1
[3] = system: Aspergillus niger; experiment: Antifungal activity against Aspergillus niger; Range is 32-128; type: functional; how it was run: as §1
[4] = system: Trichophyton rubrum; experiment: Antifungal activity against Trichophyton rubrum; Range is 2-4; type: functional; how it was run: as §1
[5] = system: Candida parapsilosis; experiment: Antifungal activity against Candida parapsilosis; type: functional; conditions: Lodderomyces parapsilosis; how it was run: as §1
[6] = system: Kluyveromyces marxianus; experiment: Antifungal activity against Candida pseudotropicalis; type: functional; how it was run: as §1
[7] = system: Candida tropicalis; experiment: Antifungal activity against Candida tropicalis; type: functional; how it was run: as §1
[8] = system: Trichophyton rubrum; experiment: Antifungal activity against Trichophyton rubrum; Range is 64-128; type: functional
[9] = system: Trichophyton benhamiae; experiment: Antifungal activity against Trichophyton mentagrophytes; Range is 64-128; type: functional, trychophyton mentagrophytes; how it was run: as §1
[10] = system: Candida tropicalis; experiment: Antifungal activity against Candida tropicalis; Range is 64-128; type: functional; how it was run: as §1
[11] = system: Aspergillus niger; experiment: Antifungal activity against Aspergillus niger; type: functional; how it was run: as §1
[12] = system: Diutina rugosa; experiment: Antifungal activity against Candida rugosa; type: functional; how it was run: as §1
[13] = system: Candida albicans; experiment: microbe, parasite or virus in culture
[14] = system: Candida albicans; experiment: Antifungal activity against Candida stellatoidea; type: functional; how it was run: as §1
[15] = system: Mucor fragilis; experiment: Antifungal activity against Mucor fragilis; type: functional; how it was run: as §1
[16] = system: Candida tropicalis; experiment: Antifungal activity against Candida tropicalis; Range is 0.25-0.5; type: functional
[17] = system: Trichophyton rubrum; experiment: Antifungal activity against Trichophyton rubrum; type: functional; how it was run: as §1
[18] = system: Kluyveromyces marxianus; experiment: Antifungal activity against Candida pseudotropicalis; Range is 32-64; type: functional; how it was run: as §1
[19] = system: Trichophyton rubrum; experiment: Antifungal activity against Trichophyton rubrum; Range is 32-128; type: functional; how it was run: as §1
[20] = system: Kluyveromyces marxianus; experiment: Antifungal activity against Candida pseudotropicalis; Range is 2-4; type: functional; how it was run: as §1
[21] = system: Aspergillus niger; experiment: Antifungal activity against Aspergillus niger; Range is 64-128; type: functional; how it was run: as §1
[22] = system: Candida tropicalis; experiment: Antifungal activity against Candida tropicalis; Range is 4-8; type: functional; how it was run: as §1
[23] = system: Trichophyton benhamiae; experiment: Antifungal activity against Trichophyton mentagrophytes; Range is 4-8; type: functional, trychophyton mentagrophytes; how it was run: as §1
[24] = system: Kluyveromyces marxianus; experiment: Antifungal activity against Candida pseudotropicalis; Range is 4-8; type: functional; how it was run: as §1
[25] = system: Candida albicans; experiment: Antifungal activity against Candida albicans; Range is 4-8; type: functional; how it was run: as §1
[26] = system: Candida tropicalis; experiment: Antifungal activity against Candida tropicalis; Range is 32-64; type: functional; how it was run: as §1
[27] = system: Kluyveromyces marxianus; experiment: Antifungal activity against Candida pseudotropicalis; Range is 1-32; type: functional; how it was run: as §1
[28] = system: Trichophyton benhamiae; experiment: Antifungal activity against Trichophyton mentagrophytes; Range is 16-32; type: functional, trychophyton mentagrophytes
[29] = system: Aspergillus niger; experiment: Antifungal activity against Aspergillus niger; Range is 8-16; type: functional; how it was run: as §1
[30] = system: Trichophyton rubrum; experiment: Antifungal activity against Trichophyton rubrum; Range is 4-8; type: functional; how it was run: as §1
[31] = system: Candida albicans; experiment: Antifungal activity against Candida albicans; Range is 8-16; type: functional; how it was run: as §1
[32] = system: Aspergillus niger; experiment: Antifungal activity against Aspergillus niger; Range is 16-128; type: functional; how it was run: as §1
[33] = system: Trichophyton benhamiae; experiment: Antifungal activity against Trichophyton mentagrophytes; Range is 32-64; type: functional, trychophyton mentagrophytes; how it was run: as §1
[34] = system: Trichophyton rubrum; experiment: Antifungal activity against Trichophyton rubrum; Range is 16-32; type: functional; how it was run: as §1

SMILES	MIC [1] [µg/mL]	MIC [2] [µg/mL]	MIC [5] [µg/mL]	MIC [6] [µg/mL]	MIC [7] [µg/mL]	MIC [11] [µg/mL]	MIC [12] [µg/mL]	MIC [14] [µg/mL]	MIC [17] [µg/mL]	further results
Cc1nnc2ccccc2n1	–	128 (≈ 882 µM)	128 (≈ 882 µM)	128 (≈ 882 µM)	–	128 (≈ 882 µM)	–	–	–	MIC [8]: 64 µg/mL (≈ 441 µM); MIC [9]: 64 µg/mL (≈ 441 µM); MIC [10]: 64 µg/mL (≈ 441 µM)
C[C@@H]1[C@H](O)[C@@H](C)/C=C/C=C/C=C/C=C/C=C/C=C/C=C/[C@H](O[C@@H]2O[C@H](C)[C@@H](O)[C@H](N)[C@@H]2O)C[C@@H]2O[C@](O)(C[C@@H](O)C[C@@H](O)[C@H](O)CC[C@@H](O)C[C@@H](O)CC(=O)O[C@H]1C)C[C@H](O)[C@H]2C(=O)O [AMPHOTERICIN B]	1 (≈ 1.08 µM)	–	0.5 (≈ 0.541 µM)	0.5 (≈ 0.541 µM)	–	0.5 (≈ 0.541 µM)	> 128	> 128	0.5 (≈ 0.541 µM)	MIC [13]: 0.25 µg/mL (≈ 0.271 µM); MIC [15]: 0.25 µg/mL (≈ 0.271 µM); MIC [16]: 0.25 µg/mL (≈ 0.271 µM)
c1ccc(-c2nnc3ccncc3n2)nc1	32 (≈ 153 µM)	64 (≈ 306 µM)	64 (≈ 306 µM)	–	64 (≈ 306 µM)	32 (≈ 153 µM)	64 (≈ 306 µM)	16 (≈ 76.5 µM)	–	MIC [18]: 32 µg/mL (≈ 153 µM); MIC [15]: 64 µg/mL (≈ 306 µM); MIC [4]: 2 µg/mL (≈ 9.56 µM)
CC(=O)Nc1c(C)nc(C)c2nc(-c3ccc(F)cc3)nnc12	–	128 (≈ 411 µM)	128 (≈ 411 µM)	128 (≈ 411 µM)	128 (≈ 411 µM)	128 (≈ 411 µM)	–	–	–	MIC [9]: 64 µg/mL (≈ 206 µM); MIC [19]: 32 µg/mL (≈ 103 µM)
c1ccc2c(c1)ncc1nc(-c3ccncc3)nnc12	64 (≈ 247 µM)	128 (≈ 494 µM)	128 (≈ 494 µM)	–	128 (≈ 494 µM)	–	–	–	64 (≈ 247 µM)	MIC [20]: 2 µg/mL (≈ 7.71 µM); MIC [21]: 64 µg/mL (≈ 247 µM)
CCC1(Cc2ccccc2)N=Nc2ccncc2N1 (centres undefined)	–	128 (≈ 507 µM)	128 (≈ 507 µM)	–	–	128 (≈ 507 µM)	–	–	32 (≈ 127 µM)	MIC [26]: 32 µg/mL (≈ 127 µM); MIC [27]: 1 µg/mL (≈ 3.96 µM); MIC [28]: 16 µg/mL (≈ 63.4 µM)
Fc1ccc(-c2nnc3ncccc3n2)cc1	32 (≈ 141 µM)	128 (≈ 566 µM)	–	128 (≈ 566 µM)	128 (≈ 566 µM)	–	128 (≈ 566 µM)	128 (≈ 566 µM)	> 128	MIC [32]: 16 µg/mL (≈ 70.7 µM)
CC(C)(C)c1nnc2ccncc2n1	–	64 (≈ 340 µM)	64 (≈ 340 µM)	64 (≈ 340 µM)	64 (≈ 340 µM)	64 (≈ 340 µM)	–	–	–	MIC [33]: 32 µg/mL (≈ 170 µM); MIC [34]: 16 µg/mL (≈ 85 µM)

Second part, led by results:

MIC [1] [µg/mL]	MIC [2] [µg/mL]	MIC [5] [µg/mL]	MIC [6] [µg/mL]	MIC [7] [µg/mL]	MIC [11] [µg/mL]	MIC [12] [µg/mL]	MIC [14] [µg/mL]	MIC [17] [µg/mL]	SMILES	further results
8 (≈ 31.8 µM)	64 (≈ 255 µM)	64 (≈ 255 µM)	32 (≈ 127 µM)	64 (≈ 255 µM)	–	–	–	–	CN(C)c1ccc(-c2nnc3ccncc3n2)cc1	MIC [3]: 32 µg/mL (≈ 127 µM); MIC [4]: 2 µg/mL (≈ 7.96 µM)
–	–	16 (≈ 99.9 µM)	–	–	32 (≈ 200 µM)	–	–	4 (≈ 25 µM)	Cc1cc2nncnc2c(C)n1	MIC [22]: 4 µg/mL (≈ 25 µM); MIC [23]: 4 µg/mL (≈ 25 µM); MIC [24]: 4 µg/mL (≈ 25 µM); MIC [25]: 4 µg/mL (≈ 25 µM)
4 (≈ 19.1 µM)	8 (≈ 38.2 µM)	8 (≈ 38.2 µM)	–	–	–	32 (≈ 153 µM)	32 (≈ 153 µM)	–	c1cc(-c2nnc3ccncc3n2)ccn1	MIC [22]: 4 µg/mL (≈ 19.1 µM); MIC [20]: 2 µg/mL (≈ 9.56 µM); MIC [15]: 32 µg/mL (≈ 153 µM); MIC [29]: 8 µg/mL (≈ 38.2 µM); MIC [4]: 2 µg/mL (≈ 9.56 µM)
4 (≈ 22 µM)	–	16 (≈ 87.8 µM)	8 (≈ 43.9 µM)	16 (≈ 87.8 µM)	–	–	–	–	c1ccc2c(c1)ncc1ncnnc12 [STRINOLINE]	MIC [30]: 4 µg/mL (≈ 22 µM); MIC [31]: 8 µg/mL (≈ 43.9 µM); MIC [29]: 8 µg/mL (≈ 43.9 µM)
